In brackets after ≈: the same amount, converted by molar mass. Activity calls are given as the source filed them. The calls are words filed in the database; no cut-off is given here.
Columns and labels:
[1] = target: Voltage-gated inwardly rectifying potassium channel KCNH2 (Homo sapiens, UniProt Q12809); test: Inhibition of human ERG channel by dofetilide binding assay
[2] = Oral bioavailability in Sprague-Dawley rat at 5 mg/kg; type: ADME, organism-based; conditions: in vivo
[3] = target: T1, Serine-protein kinase ATM (Homo sapiens, UniProt Q13315); test: Inhibition of ATM (unknown origin)
[4] = Apparent permeability from apical to basolateral side in human Caco2 cells at 10 uM and pH 7.4; conditions: Caco-2, pH 7.4
[5] = Apparent permeability from basolateral to apical side in human Caco2 cells at 10 uM and pH 7.4; conditions: Caco-2, pH 7.4
[6] = Half life in Sprague-Dawley rat at 2.5 mg/kg, iv and 2.5 mg/kg, po; conditions: in vivo
[7] = Growth inhibition of human HT144 cells after 72 hrs by Cell Titer Glow assay; type: functional, cell-based; conditions: HT-144, 72 h
Procedure, shortened: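 Cell Titer Glo viability read-out after 72 hr continuous compound exposure.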

[8] = target: T2, DNA-dependent protein kinase catalytic subunit (Homo sapiens, UniProt P78527); test: Inhibition of DNAPK (unknown origin)
[9] = target: T3, Cytochrome P450 1A2 (Homo sapiens, UniProt P05177); test: Inhibition of CYP1A2 (unknown origin); type: ADME
T3 sequence (P05177 whole entry): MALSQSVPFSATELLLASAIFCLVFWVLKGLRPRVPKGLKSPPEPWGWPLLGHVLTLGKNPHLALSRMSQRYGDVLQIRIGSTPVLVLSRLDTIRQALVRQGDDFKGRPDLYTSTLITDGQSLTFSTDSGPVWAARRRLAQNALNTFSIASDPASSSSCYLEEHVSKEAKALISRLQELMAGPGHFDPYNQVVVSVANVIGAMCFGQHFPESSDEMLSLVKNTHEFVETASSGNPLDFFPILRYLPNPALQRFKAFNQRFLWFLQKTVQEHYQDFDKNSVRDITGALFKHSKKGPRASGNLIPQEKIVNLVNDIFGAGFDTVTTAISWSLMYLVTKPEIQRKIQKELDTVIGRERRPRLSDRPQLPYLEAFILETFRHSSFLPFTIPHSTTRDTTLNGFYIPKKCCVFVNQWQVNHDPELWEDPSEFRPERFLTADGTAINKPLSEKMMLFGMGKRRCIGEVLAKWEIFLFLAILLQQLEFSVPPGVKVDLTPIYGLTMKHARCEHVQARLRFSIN

[10] = target: Cytochrome P450 3A4 (Homo sapiens, UniProt P08684); test: Inhibition of CYP3A4 (unknown origin); type: ADME
[11] = Clearance in Sprague-Dawley rat at 2.5 mg/kg, iv and 5 mg/kg, po; type: ADME, organism-based; conditions: in vivo
[12] = target: T4, Cytochrome P450 2C9 (Homo sapiens, UniProt P11712); test: Inhibition of CYP2C9 (unknown origin); type: ADME
[13] = target: T5, Cytochrome P450 2D6 (Homo sapiens, UniProt P10635); test: Inhibition of CYP2D6 (unknown origin); type: ADME
[14] = target: Serine/threonine-protein kinase ATR (Homo sapiens, UniProt Q13535); test: Inhibition of human ATR using ATP substrate measured after 3 hrs
[15] = Solubility of the compound in PBS buffer at pH 7 by shake flask equilibrium solubility assay
[16] = target: Serine/threonine-protein kinase mTOR (Homo sapiens, UniProt P42345); test: Inhibition of mTOR (unknown origin)
[17] = Volume of distribution at steady state in Sprague-Dawley rat at 2.5 mg/kg, iv and 5 mg/kg, po; type: ADME, organism-based; conditions: in vivo, read-out: Vdss
[18] = target: T6, Serine/threonine-protein kinase Chk1 (Homo sapiens, UniProt O14757); test: Inhibition of full-length Chk1 in HeLa S3 cells assessed as phosphorylation at Ser345 after 4 hrs; type: cell-based
T6 sequence (O14757 whole entry): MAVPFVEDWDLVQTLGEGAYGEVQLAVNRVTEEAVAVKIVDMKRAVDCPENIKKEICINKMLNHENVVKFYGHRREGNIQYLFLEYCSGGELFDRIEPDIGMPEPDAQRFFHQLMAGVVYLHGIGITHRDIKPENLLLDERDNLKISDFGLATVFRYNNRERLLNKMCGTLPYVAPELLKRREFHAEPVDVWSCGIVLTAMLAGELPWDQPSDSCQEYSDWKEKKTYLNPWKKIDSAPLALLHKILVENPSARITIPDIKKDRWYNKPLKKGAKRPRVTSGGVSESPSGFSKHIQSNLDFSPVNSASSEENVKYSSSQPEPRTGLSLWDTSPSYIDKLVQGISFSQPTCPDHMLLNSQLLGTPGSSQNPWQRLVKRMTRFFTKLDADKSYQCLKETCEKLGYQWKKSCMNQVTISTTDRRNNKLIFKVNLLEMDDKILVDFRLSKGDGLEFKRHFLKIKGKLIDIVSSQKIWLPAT
Procedure, shortened: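 HeLa S3 cells exposed to 1 µM gemcitabine together with test compound for 4 hr; read-out is Ser345-phosphorylated Chk1.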

[19] = target: T7, Phosphatidylinositol 4,5-bisphosphate 3-kinase catalytic subunit alpha isoform (Homo sapiens, UniProt P42336); test: Inhibition of PI3Kalpha (unknown origin)
[20] = target: T4, Cytochrome P450 2C9; test: Time dependent inhibition of CYP2C9 in human liver microsomes; type: ADME; conditions: TDE = time-dependent effect
[21] = target: T7, Phosphatidylinositol 4,5-bisphosphate 3-kinase catalytic subunit alpha isoform; test: Inhibition of PI3Kalpha (unknown origin) at <8 uM
[22] = target: Phosphatidylinositol 4,5-bisphosphate 3-kinase catalytic subunit beta isoform (Homo sapiens) (UniProt P42338); test: Inhibition of PI3Kbeta (unknown origin) at <8 uM
[23] = target: T2, DNA-dependent protein kinase catalytic subunit; test: Inhibition of DNAPK (unknown origin) at 10 uM
[24] = target: T8, Phosphatidylinositol 4,5-bisphosphate 3-kinase catalytic subunit delta isoform (Homo sapiens) (UniProt O00329); test: Inhibition of PI3Kdelta (unknown origin) at <8 uM
T8 sequence (whole entry): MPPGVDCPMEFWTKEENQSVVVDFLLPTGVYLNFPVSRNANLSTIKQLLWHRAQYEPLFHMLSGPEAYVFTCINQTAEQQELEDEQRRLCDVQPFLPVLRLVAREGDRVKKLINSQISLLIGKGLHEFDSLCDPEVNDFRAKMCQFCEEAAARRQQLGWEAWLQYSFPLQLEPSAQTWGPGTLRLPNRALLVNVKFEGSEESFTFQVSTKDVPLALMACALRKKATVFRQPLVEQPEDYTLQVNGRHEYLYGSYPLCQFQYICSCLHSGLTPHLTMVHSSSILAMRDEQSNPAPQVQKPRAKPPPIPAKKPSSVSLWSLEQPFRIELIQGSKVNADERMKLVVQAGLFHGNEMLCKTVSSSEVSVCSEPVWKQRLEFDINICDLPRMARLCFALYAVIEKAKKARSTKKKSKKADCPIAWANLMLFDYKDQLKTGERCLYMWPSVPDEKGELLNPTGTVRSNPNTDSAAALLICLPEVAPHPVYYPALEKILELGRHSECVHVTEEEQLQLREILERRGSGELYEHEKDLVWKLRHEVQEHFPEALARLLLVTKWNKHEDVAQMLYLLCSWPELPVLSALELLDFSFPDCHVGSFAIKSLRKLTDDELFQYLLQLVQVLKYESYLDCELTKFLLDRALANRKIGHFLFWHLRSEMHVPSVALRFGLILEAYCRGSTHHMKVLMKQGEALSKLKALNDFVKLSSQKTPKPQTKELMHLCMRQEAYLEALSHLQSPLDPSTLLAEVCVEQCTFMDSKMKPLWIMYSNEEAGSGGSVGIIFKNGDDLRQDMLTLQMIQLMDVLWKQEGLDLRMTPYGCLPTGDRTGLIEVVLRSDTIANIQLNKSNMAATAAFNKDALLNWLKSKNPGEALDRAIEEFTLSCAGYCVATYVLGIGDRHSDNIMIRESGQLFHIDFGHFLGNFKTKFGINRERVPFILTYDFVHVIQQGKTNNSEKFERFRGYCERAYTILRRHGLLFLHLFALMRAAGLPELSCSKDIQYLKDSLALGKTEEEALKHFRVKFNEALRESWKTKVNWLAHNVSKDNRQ

[25] = target: T3, Cytochrome P450 1A2; test: Time dependent inhibition of CYP1A2 in human liver microsomes; type: ADME; conditions: TDE = time-dependent effect
[26] = target: Phosphatidylinositol 4,5-bisphosphate 3-kinase catalytic subunit gamma isoform (Homo sapiens) (UniProt P48736); test: Inhibition of PI3Kgamma (unknown origin) at <8 uM
[27] = target: T1, Serine-protein kinase ATM; test: Inhibition of ATM (unknown origin) at 2 uM
[28] = target: T5, Cytochrome P450 2D6; test: Time dependent inhibition of CYP2D6 in human liver microsomes; type: ADME; conditions: TDE = time-dependent effect
[29] = Intrinsic clearance in rat liver microsomes; type: ADME; conditions: read-out: CLH
Procedure, shortened: (§1)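 Liver microsomes from mouse, rat or human; intrinsic clearance scaled to hepatic blood flow.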

[30] = Intrinsic clearance in mouse liver microsomes; type: ADME; conditions: read-out: CLH; procedure, shortened: as §1
[31] = Intrinsic clearance in human liver microsomes; type: ADME; conditions: read-out: CLH; procedure, shortened: as §1

T7 sequence (P42336 whole entry, canonical isoform): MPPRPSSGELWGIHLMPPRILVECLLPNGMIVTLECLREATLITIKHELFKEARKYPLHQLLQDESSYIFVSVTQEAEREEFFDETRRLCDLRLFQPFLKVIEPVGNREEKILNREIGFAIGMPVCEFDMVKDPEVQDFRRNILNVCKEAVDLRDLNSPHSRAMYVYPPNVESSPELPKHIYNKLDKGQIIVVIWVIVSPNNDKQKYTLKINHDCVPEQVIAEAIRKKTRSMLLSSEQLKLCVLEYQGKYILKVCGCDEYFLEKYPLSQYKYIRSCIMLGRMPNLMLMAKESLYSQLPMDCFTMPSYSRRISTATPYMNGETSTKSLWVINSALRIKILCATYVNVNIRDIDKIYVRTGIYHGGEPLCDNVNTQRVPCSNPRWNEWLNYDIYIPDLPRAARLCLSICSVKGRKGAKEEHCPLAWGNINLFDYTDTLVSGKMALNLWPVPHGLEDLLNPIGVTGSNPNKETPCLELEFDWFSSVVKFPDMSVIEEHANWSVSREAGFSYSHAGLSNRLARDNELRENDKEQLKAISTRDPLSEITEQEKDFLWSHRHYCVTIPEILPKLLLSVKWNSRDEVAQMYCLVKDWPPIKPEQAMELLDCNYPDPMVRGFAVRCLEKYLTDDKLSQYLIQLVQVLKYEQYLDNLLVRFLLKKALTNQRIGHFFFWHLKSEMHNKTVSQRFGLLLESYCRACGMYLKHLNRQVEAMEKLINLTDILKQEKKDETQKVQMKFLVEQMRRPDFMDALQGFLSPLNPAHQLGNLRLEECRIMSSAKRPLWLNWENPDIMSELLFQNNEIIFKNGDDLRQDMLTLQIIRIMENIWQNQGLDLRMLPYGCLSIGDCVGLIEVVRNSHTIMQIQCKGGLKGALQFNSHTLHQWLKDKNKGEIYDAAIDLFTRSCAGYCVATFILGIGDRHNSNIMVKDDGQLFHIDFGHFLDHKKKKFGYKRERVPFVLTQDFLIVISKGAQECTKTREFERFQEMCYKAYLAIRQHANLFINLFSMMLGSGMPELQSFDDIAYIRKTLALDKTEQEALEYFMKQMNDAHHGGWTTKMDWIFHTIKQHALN
Chain of Serine/threonine-protein kinase ATR (Q13535 whole entry): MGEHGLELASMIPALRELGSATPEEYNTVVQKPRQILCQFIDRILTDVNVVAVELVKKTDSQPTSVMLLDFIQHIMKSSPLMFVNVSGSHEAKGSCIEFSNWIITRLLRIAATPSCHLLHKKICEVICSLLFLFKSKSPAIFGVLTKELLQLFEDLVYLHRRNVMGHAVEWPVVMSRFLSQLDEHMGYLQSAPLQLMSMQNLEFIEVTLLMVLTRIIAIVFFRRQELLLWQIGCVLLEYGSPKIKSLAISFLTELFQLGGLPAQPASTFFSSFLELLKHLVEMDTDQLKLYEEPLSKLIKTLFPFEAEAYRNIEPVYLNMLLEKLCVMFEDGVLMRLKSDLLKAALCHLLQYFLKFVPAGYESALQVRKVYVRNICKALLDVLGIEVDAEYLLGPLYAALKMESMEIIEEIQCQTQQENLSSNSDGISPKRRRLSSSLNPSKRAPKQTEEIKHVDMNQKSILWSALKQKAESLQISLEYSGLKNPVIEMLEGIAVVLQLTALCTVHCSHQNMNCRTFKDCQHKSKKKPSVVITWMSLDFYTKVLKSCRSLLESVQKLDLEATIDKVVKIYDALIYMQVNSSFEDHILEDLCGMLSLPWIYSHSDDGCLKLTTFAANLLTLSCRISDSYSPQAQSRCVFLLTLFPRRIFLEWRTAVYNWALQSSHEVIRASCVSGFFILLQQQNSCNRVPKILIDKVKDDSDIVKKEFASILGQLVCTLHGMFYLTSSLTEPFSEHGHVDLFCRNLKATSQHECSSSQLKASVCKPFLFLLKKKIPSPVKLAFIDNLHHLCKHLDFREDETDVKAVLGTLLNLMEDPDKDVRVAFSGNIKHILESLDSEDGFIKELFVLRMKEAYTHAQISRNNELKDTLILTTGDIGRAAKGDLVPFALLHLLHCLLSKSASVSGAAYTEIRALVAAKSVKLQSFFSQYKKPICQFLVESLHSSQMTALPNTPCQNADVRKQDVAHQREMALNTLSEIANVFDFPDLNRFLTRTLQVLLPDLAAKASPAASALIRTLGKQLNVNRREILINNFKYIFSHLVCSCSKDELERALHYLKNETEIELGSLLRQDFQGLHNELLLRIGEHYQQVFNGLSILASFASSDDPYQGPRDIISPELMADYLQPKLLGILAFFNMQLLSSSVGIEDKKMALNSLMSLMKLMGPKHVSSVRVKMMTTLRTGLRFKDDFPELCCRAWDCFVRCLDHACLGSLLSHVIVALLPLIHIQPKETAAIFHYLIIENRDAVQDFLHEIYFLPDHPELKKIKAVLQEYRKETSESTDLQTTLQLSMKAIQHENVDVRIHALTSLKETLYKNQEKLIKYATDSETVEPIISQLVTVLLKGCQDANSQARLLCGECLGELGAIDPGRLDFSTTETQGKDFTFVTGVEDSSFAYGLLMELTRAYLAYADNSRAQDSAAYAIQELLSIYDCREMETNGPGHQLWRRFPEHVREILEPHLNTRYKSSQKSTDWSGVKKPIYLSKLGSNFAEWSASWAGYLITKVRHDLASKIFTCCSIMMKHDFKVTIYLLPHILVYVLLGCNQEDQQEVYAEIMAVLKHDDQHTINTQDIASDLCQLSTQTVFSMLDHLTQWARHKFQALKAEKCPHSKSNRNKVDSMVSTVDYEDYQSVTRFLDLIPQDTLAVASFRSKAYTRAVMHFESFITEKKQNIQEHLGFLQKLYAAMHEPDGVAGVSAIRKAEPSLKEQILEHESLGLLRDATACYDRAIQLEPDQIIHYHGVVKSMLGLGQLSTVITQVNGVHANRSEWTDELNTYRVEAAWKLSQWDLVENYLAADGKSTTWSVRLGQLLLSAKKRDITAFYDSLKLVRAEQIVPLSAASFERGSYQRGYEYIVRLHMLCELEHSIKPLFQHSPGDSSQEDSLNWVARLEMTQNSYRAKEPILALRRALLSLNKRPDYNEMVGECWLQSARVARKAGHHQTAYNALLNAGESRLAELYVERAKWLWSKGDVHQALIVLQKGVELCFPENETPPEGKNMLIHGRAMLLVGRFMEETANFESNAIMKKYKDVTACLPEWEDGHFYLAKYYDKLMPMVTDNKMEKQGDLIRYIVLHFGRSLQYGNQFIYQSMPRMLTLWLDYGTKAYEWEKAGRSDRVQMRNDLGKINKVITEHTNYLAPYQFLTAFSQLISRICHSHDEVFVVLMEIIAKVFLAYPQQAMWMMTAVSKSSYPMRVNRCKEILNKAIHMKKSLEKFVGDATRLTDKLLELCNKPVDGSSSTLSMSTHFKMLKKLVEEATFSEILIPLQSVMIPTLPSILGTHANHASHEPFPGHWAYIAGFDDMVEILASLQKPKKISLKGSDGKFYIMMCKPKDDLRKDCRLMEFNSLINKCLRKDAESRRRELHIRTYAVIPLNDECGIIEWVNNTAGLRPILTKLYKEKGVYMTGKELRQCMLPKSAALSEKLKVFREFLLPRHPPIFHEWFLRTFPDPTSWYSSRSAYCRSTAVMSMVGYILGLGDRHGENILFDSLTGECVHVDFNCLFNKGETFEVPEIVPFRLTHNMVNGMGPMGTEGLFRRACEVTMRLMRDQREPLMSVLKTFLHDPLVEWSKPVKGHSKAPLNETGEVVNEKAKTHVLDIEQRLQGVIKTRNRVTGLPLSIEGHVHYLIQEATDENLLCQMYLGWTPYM
T4 sequence (P11712 whole entry): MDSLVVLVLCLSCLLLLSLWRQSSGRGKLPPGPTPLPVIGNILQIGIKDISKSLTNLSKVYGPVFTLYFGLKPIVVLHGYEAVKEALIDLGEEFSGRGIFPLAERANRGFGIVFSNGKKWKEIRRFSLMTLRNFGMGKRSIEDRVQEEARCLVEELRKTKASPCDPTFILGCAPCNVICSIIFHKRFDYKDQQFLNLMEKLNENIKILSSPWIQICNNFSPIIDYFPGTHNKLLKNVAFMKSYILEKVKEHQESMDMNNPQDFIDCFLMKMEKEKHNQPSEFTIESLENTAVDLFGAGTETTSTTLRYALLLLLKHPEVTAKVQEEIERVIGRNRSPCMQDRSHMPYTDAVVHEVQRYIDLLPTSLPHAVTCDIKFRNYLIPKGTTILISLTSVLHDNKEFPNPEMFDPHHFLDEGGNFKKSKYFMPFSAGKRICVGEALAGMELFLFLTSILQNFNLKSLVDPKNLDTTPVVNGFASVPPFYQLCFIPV
T5 sequence (P10635 whole entry): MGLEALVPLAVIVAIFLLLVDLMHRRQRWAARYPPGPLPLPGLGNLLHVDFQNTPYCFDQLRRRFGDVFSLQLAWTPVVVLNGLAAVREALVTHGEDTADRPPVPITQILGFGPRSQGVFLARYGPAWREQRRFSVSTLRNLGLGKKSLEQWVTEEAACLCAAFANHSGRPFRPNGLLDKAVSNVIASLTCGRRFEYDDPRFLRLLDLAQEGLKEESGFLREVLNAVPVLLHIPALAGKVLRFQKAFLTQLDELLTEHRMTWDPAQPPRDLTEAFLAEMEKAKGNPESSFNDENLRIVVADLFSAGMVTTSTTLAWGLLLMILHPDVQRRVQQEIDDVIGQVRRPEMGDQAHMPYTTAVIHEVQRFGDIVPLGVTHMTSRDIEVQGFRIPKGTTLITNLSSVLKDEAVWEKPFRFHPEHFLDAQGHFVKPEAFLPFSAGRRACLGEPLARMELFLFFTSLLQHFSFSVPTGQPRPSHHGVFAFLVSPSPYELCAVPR

SMILES	bioavailability [2] [%]	Papp A→B at 10 µM [4] [×10⁻⁶ cm/s]	Papp B→A at 10 µM [5] [×10⁻⁶ cm/s]	clearance [11] [mL/min/kg]	IC50 [14] [nM]	solubility thermodynamic [15] [µM]	IC50 [19] [nM]	further results
O=C(NC1CC1)c1cn2c(N3CCOCC3)nc(-c3cccc4[nH]ccc34)cc2n1	–	–	–	–	39	–	–	–
C[C@@H]1COCCN1c1nc(-c2cnc(N)nc2)cc2c1ncn2CS(C)(=O)=O	–	–	–	–	6	–	–	–
C[C@@H]1COCCN1c1nc(-c2cccc3[nH]ccc23)cc2nccn12	–	–	–	–	95	–	> 10000	–
CS(=O)(=O)Cn1cnc2c(N3C4CCC3COC4)nc(-c3cnc(N)nc3)cc21	–	–	–	–	190	–	–	–
C[C@@H]1COCCN1c1nc(-c2cncc3[nH]ccc23)cc2c1ncn2[C@@H](C)S(C)(=O)=O	–	2	37	114	0.2	> 770	–	inhibition (INH) [20]: tde; inhibition [21]: inactive; inhibition [22]: inactive; IC50 [18]: 80 nM; inhibition [23]: inactive; IC50 [9]: > 40000 nM; IC50 [10]: > 40000 nM; inhibition [24]: inactive; inhibition (INH) [25]: tde; inhibition [26]: inactive; inhibition [27]: inactive; IC50 [12]: > 40000 nM; IC50 [13]: > 40000 nM; inhibition (INH) [28]: tde; IC50 [16]: > 4600 nM
CS(=O)(=O)Cn1cnc2c(N3CCOCC3)nc(-c3cccc4[nH]ccc34)cc21	96	14	58	14	5	193 (≈ 79.4 µg/mL)	> 10000	CLint scaled [29]: 30 mL/min/kg; EC50 [18]: 3300 nM; CLint scaled [30]: 31 mL/min/kg; CLint scaled [31]: 6 mL/min/kg
C[C@@H]1COCCN1c1nc(-c2c(F)ncc3[nH]ccc23)cc2c1ncn2C	66	38	38	20	0.1	> 2300	–	IC50 [18]: 96 nM; Vd [17]: 1.2 L/kg
c1cc(-c2cc3nccn3c(N3CCOCC3)n2)c2cc[nH]c2c1	–	–	–	–	96	56 (≈ 17.9 µg/mL)	> 10000	–

More lines, main results first:

bioavailability [2] [%]	Papp A→B at 10 µM [4] [×10⁻⁶ cm/s]	Papp B→A at 10 µM [5] [×10⁻⁶ cm/s]	clearance [11] [mL/min/kg]	IC50 [14] [nM]	solubility thermodynamic [15] [µM]	IC50 [19] [nM]	SMILES	further results
7.5	3.6	38	34	0.5	> 2400	–	C[C@@H]1COCCN1c1nc(-c2nncc3[nH]ccc23)cc2c1ncn2C	IC50 [1]: > 30000 nM; IC50 [3]: 15000 nM; half-life [6]: 2 h; IC50 [7]: 350 nM; IC50 [8]: > 25000 nM; IC50 [9]: > 24000 nM; IC50 [10]: > 24000 nM; IC50 [12]: > 24000 nM; IC50 [13]: > 24000 nM; IC50 [16]: > 13000 nM; Vd [17]: 1.8 L/kg
–	–	–	–	34	–	–	CS(=O)(=O)Cn1cnc2c(N3C4CCC3COC4)nc(-c3cncc4[nH]ccc34)cc21	–
18	–	–	49	–	–	–	C[C@@H]1COCCN1c1nc(-c2cncc3[nH]ccc23)cc2c1ncn2C	IC50 [18]: 84 nM; IC50 [16]: 7500 nM; Vd [17]: 2.3 L/kg
–	–	–	–	26	–	> 10000	c1cc(-c2cc3c(ncn3CC3CC3)c(N3CCOCC3)n2)c2cc[nH]c2c1	–
–	–	–	–	1	–	–	C[C@@H]1COCCN1c1nc(-c2cccc3[nH]ccc23)cc2c1ncn2CS(C)(=O)=O	EC50 [18]: 570 nM

From ChEMBL document CHEMBL3352352, “Structure-Based Drug Design of Novel, Potent, and Selective Azabenzimidazoles (ABI) as ATR Inhibitors” (ACS Med Chem Lett, 2015)
